Results from ChEMBL document CHEMBL5126596, “Design and synthesis of a novel non peptide CN-NFATc signaling inhibitor for tumor suppression in triple negative breast cancer” (Eur J Med Chem, 2022).
Calls of active or inactive are those of the source. The rule behind the calls is not given here.

Experiments:
[1] = molecular target: T1, Nuclear factor of activated T-cells, cytoplasmic 1 (Homo sapiens) (UniProt O95644); assay: Inhibition of NFATC activity in HEK293T cells at 50 uM preincubated for 2 hrs followed by ionomycin/phorbol 12-myristate 13-acetate stimulation and measured after 4 hrs by luciferase reporter assay; assay type: cell-based; conditions: time 6.0 hrs
T1 sequence (whole entry): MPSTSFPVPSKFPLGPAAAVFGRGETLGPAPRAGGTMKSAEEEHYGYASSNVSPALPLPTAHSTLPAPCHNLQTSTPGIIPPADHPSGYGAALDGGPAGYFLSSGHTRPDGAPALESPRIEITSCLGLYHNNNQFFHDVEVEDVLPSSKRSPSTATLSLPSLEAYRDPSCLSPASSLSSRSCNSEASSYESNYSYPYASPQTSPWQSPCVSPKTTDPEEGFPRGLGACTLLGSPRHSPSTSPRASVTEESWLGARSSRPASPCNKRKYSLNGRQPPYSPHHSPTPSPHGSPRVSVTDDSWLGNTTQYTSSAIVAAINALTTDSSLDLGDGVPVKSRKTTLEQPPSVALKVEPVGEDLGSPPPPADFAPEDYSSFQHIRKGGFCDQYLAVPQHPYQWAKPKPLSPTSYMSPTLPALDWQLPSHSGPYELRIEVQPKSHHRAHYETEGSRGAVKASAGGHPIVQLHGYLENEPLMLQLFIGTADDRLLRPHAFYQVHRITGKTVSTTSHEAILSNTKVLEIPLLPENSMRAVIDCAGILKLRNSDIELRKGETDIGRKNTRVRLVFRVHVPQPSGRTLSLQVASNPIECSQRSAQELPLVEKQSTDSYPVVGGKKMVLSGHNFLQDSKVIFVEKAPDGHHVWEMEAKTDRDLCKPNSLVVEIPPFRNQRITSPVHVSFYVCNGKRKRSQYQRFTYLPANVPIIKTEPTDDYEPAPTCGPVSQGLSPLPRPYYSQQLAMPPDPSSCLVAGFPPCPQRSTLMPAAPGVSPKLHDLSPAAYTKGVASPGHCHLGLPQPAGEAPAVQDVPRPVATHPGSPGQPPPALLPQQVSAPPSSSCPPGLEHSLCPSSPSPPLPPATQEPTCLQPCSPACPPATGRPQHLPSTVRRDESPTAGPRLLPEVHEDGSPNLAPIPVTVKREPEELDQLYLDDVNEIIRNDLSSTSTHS
How it was run: (§1)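 HEK 293T cells (7.5 × 10⁴/well) co-transfected by CaCl₂ method with 100 ng 3xNFAT-luc and 1 ng pRLnull as transfection control. At 24 h, compound added for 2 h, then stimulated with 1 µM ionomycin, PMA and CaCl₂ for 4 h (20 ng/ml PMA and 2 mM CaCl₂ per figure legend). Luciferase read from crude extracts, relative to stimulated no-compound control (100%). Single doses 50 and 5 μM; dose-response 0.1–50 μM. IC50 by nonlinear regression; 3 experiments in triplicate.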

[2] = molecular target: T1, Nuclear factor of activated T-cells, cytoplasmic 1 (Homo sapiens); assay: Inhibition of NFATC activity in HEK293T cells preincubated for 2 hrs followed by ionomycin/phorbol 12-myristate 13-acetate stimulation and measured after 4 hrs by luciferase reporter assay; assay type: cell-based; conditions: dose 0.1-50 µM, time 6.0 hrs, DDE = dose-dependent effect; how it was run: as §1
[3] = molecular target: Protein phosphatase 3 catalytic subunit alpha (Homo sapiens) (UniProt Q08209); assay: Displacement of carboxyfluorescein labelled NFATc2 derived PRIEIT peptide from human CNAalpha (2 to 347 residues) at 10 to 100 uM preincubated for 15 mins followed by CF-PRIEIT addition and measured after 15 mins by fluorescence polarization assay; conditions: dose 10-100 µM, time 30.0 min
How it was run: (§2)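 FP competition assay: 10 µM human CNAα (residues 2–347) preincubated with compound for 15 min at rt. CF-tagged NFATc2 SPRIEIT peptide (10 nM) then added for a further 15 min. Read at excitation 485 nm / emission 535 nm. Triplicates from at least three independent experiments.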

[4] = molecular target: Protein phosphatase 3 catalytic subunit alpha (Homo sapiens) (UniProt Q08209); assay: Displacement of carboxyfluorescein labelled NFATc2 derived PRIEIT peptide from human CNAalpha (2 to 347 residues) at 100 uM preincubated for 15 mins followed by CF-PRIEIT addition and measured after 15 mins by fluorescence polarization assay; conditions: time 30.0 min; how it was run: as §2
[5] = molecular target: T1, Nuclear factor of activated T-cells, cytoplasmic 1 (Homo sapiens); assay: Inhibition of NFATC activity in human CD4+ T cells assessed as reduction of IL-2 secretion preincubated for 2 hrs followed by anti-CD3/CD28 stimulation and measured after 48 hrs by ELISA; assay type: cell-based; conditions: CD4+ve Th
How it was run: (§3)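 Donor CD4⁺ T cells (1 × 10⁵/well) treated with 10 or 1 μM compound for 2 h. Compound left in place during activation with anti-CD3/CD28 beads (10 cells/bead). IL-2 and IFNγ measured by ELISA in supernatants after 48 h. Mean ± SEM.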

CD4+ve Th = assay: Immunosuppressive activity in human CD4+ve Th cells assessed as inhibition of T cell proliferation […] by [3H]-thymidine incorporation based scintillation counter method; assay type: functional; conditions: dose <= 10.0 µM, DDE = dose-dependent effect
[6] = molecular target: T1, Nuclear factor of activated T-cells, cytoplasmic 1 (Homo sapiens); assay: Inhibition of NFATC activity in human PBMC cells assessed as reduction of IFN gamma gene expression preincubated for 2 hrs followed by ionomycin/phorbol 12-myristate 13-acetate stimulation and measured after 4 hrs byRT-PCR analysis; assay type: cell-based; conditions: dose 2-50 µM, time 6.0 hrs, DDE = dose-dependent effect
How it was run: (§4)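 Isolated hPBMC treated with compound at 50, 10 and 2 μM for 2 h. Stimulated without washout with 1 μM ionomycin, 20 nM PMA and 10 mM CaCl₂ for 4 h. RNA extracted and 1 μg reverse-transcribed; qPCR run with UPL probes. Fold change by ΔΔCT. Mean ± SD of 3 independent experiments in triplicate.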

[7] = molecular target: T1, Nuclear factor of activated T-cells, cytoplasmic 1 (Homo sapiens); assay: Inhibition of NFATC activity in human PBMC cells assessed as reduction of IL2 gene expression preincubated for 2 hrs followed by ionomycin/phorbol 12-myristate 13-acetate stimulation and measured after 4 hrs by RT-PCR analysis; assay type: cell-based; conditions: dose 2-50 µM, time 6.0 hrs, DDE = dose-dependent effect; how it was run: as §4
[8] = molecular target: T1, Nuclear factor of activated T-cells, cytoplasmic 1 (Homo sapiens); assay: Inhibition of NFATC activity in human CD4+ T cells assessed as reduction of IFN gamma secretion preincubated for 2 hrs followed by anti-CD3/CD28 stimulation and measured after 48 hrs by ELISA; assay type: cell-based; conditions: CD4+ve Th; how it was run: as §3
[9] = molecular target: T1, Nuclear factor of activated T-cells, cytoplasmic 1 (Homo sapiens); assay: Inhibition of NFATC activity in HEK293T cells at 5 to 50 uM preincubated for 2 hrs followed by ionomycin/phorbol 12-myristate 13-acetate stimulation and measured after 4 hrs by luciferase reporter assay; assay type: cell-based; conditions: dose 5-50 µM, time 6.0 hrs; how it was run: as §1
[10] = Toxicity in BALB/c mouse xenografted with mouse 4T1 cells assessed as effect on health conditions at 50 mg/kg, […]; assay type: organism-based; conditions: in vivo, ip
4T1 [11] = assay: Antitumor activity against mouse 4T1 cells xenografted in BALB/c mouse assessed as decrease in tumor weight at 50 mg/kg, ip measured after 15 days; conditions: time 15.0 day
[12] = molecular target: Protein phosphatase 3 catalytic subunit alpha (Homo sapiens) (UniProt Q08209); assay: Displacement of carboxyfluorescein labelled NFATc2 derived PRIEIT peptide from human CNAalpha (2 to 347 residues) at 10 uM preincubated for 15 mins followed by CF-PRIEIT addition and measured after 15 mins by fluorescence polarization assay; conditions: time 30.0 min; how it was run: as §2
[13] = Toxicity in BALB/c mouse assessed as loss of body weight at 50 mg/kg, ip administered for 5 days and measured on day 7; assay type: organism-based; conditions: in vivo, 120 h, time 5 day
How it was run: (§5)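 BALB/c mice given 50 mg/kg ip daily, Monday to Friday, and killed on day seven. Monitored for macroscopic clinical signs, behavior, weight loss and general health.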

[14] = Toxicity in BALB/c mouse assessed as clinical signs of abnormal constitution at 50 mg/kg, ip administered for 5 days and measured on day 7; assay type: organism-based; conditions: in vivo, 168 h, time 7 day; how it was run: as §5
4T1 [15] = assay: Anti-angiogenesis activity against mouse 4T1 cells xenografted in BALB/c mouse at 50 mg/kg, ip measured after 15 days by anti-CD31 staining based immunohistochemistry analysis; assay type: functional, organism-based; conditions: time 15.0 day
[16] = Toxicity in BALB/c mouse assessed as aberrant behavior at 50 mg/kg, ip administered for 5 days and measured on day 7; assay type: organism-based; conditions: in vivo, 120 h, time 5 day; how it was run: as §5
[17] = Toxicity in BALB/c mouse xenografted with mouse 4T1 cells assessed as effect on body weight at 50 mg/kg, […]; assay type: organism-based; conditions: in vivo, ip
[18] = Toxicity in BALB/c mouse xenografted with mouse 4T1 cells assessed as effect on body weight at 5 mg/kg, […]; assay type: organism-based; conditions: in vivo, ip, 120 h, time 5 day
[19] = Toxicity in BALB/c mouse xenografted with mouse 4T1 cells assessed as effect on health conditions at 5 mg/kg, […]; assay type: organism-based; conditions: in vivo, ip, time 5 day
4T1 [20] = assay: Anti-angiogenesis activity against mouse 4T1 cells xenografted in BALB/c mouse at 5 mg/kg, ip measured after 15 days by anti-CD31 staining based immunohistochemistry analysis; assay type: functional, organism-based; conditions: time 15.0 day
4T1 [21] = assay: Antitumor activity against mouse 4T1 cells xenografted in BALB/c mouse assessed as decrease in tumor weight at 50 mg/kg, ip measured after 15 days; assay type: functional, organism-based; conditions: time 15.0 day
How it was run: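 Female BALB/c mice (8 weeks, 18–19 g) given 0.5 × 10⁶ 4T1 cells in 1:1 DMEM/Matrigel into the number four mammary fat pad. Treatment began at day 11, once tumors exceeded 100 mm³, with randomization to groups of 9–10. Dosing was ip, daily Monday to Friday, for 15 days with DMSO vehicle. Tumors were then excised and weighed; body weight and health were followed.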

In the case of `O=C(CNC(=O)c1ccc2[nH]ccc2c1)Nc1cccc(S(=O)(=O)N2CCCCC2)c1`, the inhibition [1] is reported as 60%, the inhibition [2] is reported as “Dde” and the Activity [3] is reported as “Active”.
With `CCc1ccc(C(=O)NCC(=O)Nc2cccc(S(=O)(=O)NCC(=O)O)c2)cc1` the inhibition [1] was 60% and the Activity [3] was “Active”.
In the case of `CNc1ccc(C(=O)NCC(=O)Nc2cccc(S(=O)(=O)NCC(=O)O)c2)cc1`, the inhibition [1] is reported as 60% and the Activity [3] is reported as “Active”.
In the case of `O=C(O)CNS(=O)(=O)c1cccc(NC(=O)CNC(=O)c2cnc3ccccc3c2)c1`, the inhibition [1] is reported as 60% and the Activity [3] is reported as “Active”.
With `CCc1ccc(C(=O)Nc2cccc(CNS(C)(=O)=O)c2)cc1` the inhibition [1] was 60% and the Activity [4] was “Active”.
In the case of `CS(=O)(=O)NCc1cccc(NC(=O)c2csc3ccccc23)c1`, the inhibition [5] is reported as “Active”, the Activity (CD4+ve Th) is reported as “Dde” and the inhibition [2] is reported as “Dde”. The Activity [6] was “Dde”, the Activity [7] was “Dde” and the Activity [4] was “Active”. The inhibition [8] was “Active” and the inhibition [9] was 80%.
With `CS(=O)(=O)NCc1cccc(NC(=O)c2ccc3[nH]ccc3c2)c1` the inhibition [5] was “Active”, the Activity [10] was “Non-Toxic” and the Activity (CD4+ve Th) was “Dde”. For the same compound, the inhibition [2] was “Dde”, the Activity (4T1 [11]) was “Active” and the Activity [6] was “Dde”. The Activity [12] was “Active”, the Activity [3] was “Active” and the Activity [13] was “Non-Toxic”. For the same compound, the Activity [7] was “Dde”, the Activity [14] was “Non-Toxic” and the Activity [4] was “Active”. The Activity (4T1 [15]) was “Active”, the Activity [16] was “Non-Toxic” and the inhibition [8] was “Active”. For the same compound, the Activity [17] was “Non-Toxic” and the inhibition [9] was 80%.
In the case of `Cc1ccc(C(=O)NCC(=O)Nc2cc(S(=O)(=O)Nc3ccc(Cl)cc3)ccc2Cl)s1`, the inhibition [5] is reported as “Active”, the Activity [10] is reported as “Non-Toxic” and the Activity (CD4+ve Th) is reported as “Dde”. For the same compound, the inhibition [2] was “Dde”, the Activity (4T1 [11]) was “Active” and the Activity [6] was “Dde”. The Activity [3] was “Active”, the Activity [13] was “Non-Toxic” and the Activity [7] was “Dde”. For the same compound, the Activity [14] was “Non-Toxic”, the Activity [16] was “Non-Toxic” and the inhibition [8] was “Active”. The Activity [17] was “Non-Toxic” and the inhibition [9] was 80%.
For `O=C(O)CNS(=O)(=O)c1cccc(NC(=O)CNC(=O)Cc2ccsc2)c1`, the inhibition [1] was 60% and the Activity [3] was “Active”.
For `CS(=O)(=O)NCc1cccc(NC(=O)Cc2ccsc2)c1`, the inhibition [1] was 60%, the Activity [12] was “Active” and the Activity [4] was “Active”.
In the case of `O=C(O)CNS(=O)(=O)c1cccc(NC(=O)CNC(=O)OCc2ccccc2)c1`, the inhibition [1] is reported as 60% and the Activity [3] is reported as “Active”.
For `C=CC[C@@H]1/C=C(\C)C[C@H](C)C[C@H](OC)[C@H]2O[C@@](O)(C(=O)C(=O)N3CCCC[C@H]3C(=O)O[C@H](/C(C)=C/[C@@H]3CC[C@@H](O)[C@H](OC)C3)[C@H](C)[C@@H](O)CC1=O)[C@H](C)C[C@@H]2OC` [TACROLIMUS ANHYDROUS], the Activity [18] was “Non-Toxic”, the Activity [19] was “Non-Toxic” and the Activity (4T1 [20]) was “Active”. The Activity (4T1 [21]) was “Active”.
With `O=C(O)CNS(=O)(=O)c1cccc(NC(=O)CNC(=O)c2csc3ccccc23)c1` the inhibition [1] was 60% and the Activity [3] was “Active”.
